Assay results reported in ChEMBL document CHEMBL1127442, “Triazolinone biphenylsulfonamide derivatives as orally active angiotensin II antagonists with potent AT1 receptor affinity and enhanced AT2 affinity” (J Med Chem, 1994).

Tests used:
[1] = target: T1, Type-2 angiotensin II receptor (Rattus norvegicus, UniProt P35351); test: In vitro inhibitory activity against angiotensin II rat midbrain AT2 receptor using radioligand [125I]-Sar Ile-AII
T1 sequence (P35351 whole entry): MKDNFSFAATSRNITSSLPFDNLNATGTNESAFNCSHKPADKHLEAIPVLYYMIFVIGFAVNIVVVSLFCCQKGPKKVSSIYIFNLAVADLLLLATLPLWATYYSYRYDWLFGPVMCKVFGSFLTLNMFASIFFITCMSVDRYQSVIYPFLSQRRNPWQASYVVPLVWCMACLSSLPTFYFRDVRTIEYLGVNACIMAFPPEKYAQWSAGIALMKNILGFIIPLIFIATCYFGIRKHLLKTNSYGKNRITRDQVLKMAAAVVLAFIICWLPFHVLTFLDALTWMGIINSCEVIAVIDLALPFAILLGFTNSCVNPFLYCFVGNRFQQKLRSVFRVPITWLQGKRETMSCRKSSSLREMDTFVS
In short: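 Dithiothreitol ([…]) was added to the assay mixture to abolish residual AT1 binding. Tubes were run in duplicate, and IC50 came from nonlinear regression of displacement curves.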

[2] = target: T2, Type-1 angiotensin II receptor (Oryctolagus cuniculus, UniProt P34976); test: In vitro inhibitory activity against angiotensin II rabbit aorta AT1 receptor using radioligand [125I]-Sar Ile-AII; format: tissue-based
T2 sequence (P34976 whole entry): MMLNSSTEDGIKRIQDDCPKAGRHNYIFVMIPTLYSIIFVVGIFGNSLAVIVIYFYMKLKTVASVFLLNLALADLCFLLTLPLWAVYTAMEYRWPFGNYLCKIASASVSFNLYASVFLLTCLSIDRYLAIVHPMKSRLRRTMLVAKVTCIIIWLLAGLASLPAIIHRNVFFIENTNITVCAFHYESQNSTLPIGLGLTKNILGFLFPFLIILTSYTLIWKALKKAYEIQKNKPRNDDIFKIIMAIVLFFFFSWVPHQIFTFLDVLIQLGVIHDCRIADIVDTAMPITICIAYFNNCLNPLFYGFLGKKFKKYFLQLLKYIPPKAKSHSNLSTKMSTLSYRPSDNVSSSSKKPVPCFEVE

IC50 [1] [µM]	IC50 [2] [µM]	SMILES
0.38	0.00075	CCCCc1nn(-c2ccccc2C(F)(F)F)c(=O)n1Cc1ccc(-c2ccccc2S(=O)(=O)NC(=O)COCC)cc1
0.026	0.00048	CCCCc1nn(-c2ccccc2C(F)(F)F)c(=O)n1Cc1ccc(-c2ccccc2S(=O)(=O)NC(=O)c2cc(Cl)ccc2Cl)cc1
0.08	0.00022	CCCCc1nn(-c2ccccc2C(F)(F)F)c(=O)n1Cc1ccc(-c2ccccc2S(=O)(=O)NC(=O)C2(C)SCCS2)cc1
23	0.00078	CCCCc1nn(-c2ccccc2C(F)(F)F)c(=O)n1Cc1ccc(-c2ccccc2-c2nnn[nH]2)cc1
0.19	0.00059	CCCCOC(=O)NS(=O)(=O)c1ccccc1-c1ccc(Cn2c(CCCC)nn(-c3ccccc3C(F)(F)F)c2=O)cc1
0.025	0.00019	CCCCc1nn(-c2ccccc2C(F)(F)F)c(=O)n1Cc1ccc(-c2ccccc2S(=O)(=O)NC(=O)c2occ(Cl)c2Cl)cc1
0.52	0.013	CCCc1nn(-c2ccccc2C(F)(F)F)c(=O)n1Cc1ccc(-c2ccccc2S(=O)(=O)NC(=O)c2ccccc2)cc1
0.053	0.00013	CCCCc1nn(-c2ccccc2C(F)(F)F)c(=O)n1Cc1ccc(-c2ccccc2S(=O)(=O)NC(=O)c2ccccc2F)cc1
0.19	0.00082	CCCCc1nn(-c2ccccc2C(F)(F)F)c(=O)n1Cc1ccc(-c2ccccc2S(=O)(=O)NC(=O)c2ccccc2Cc2ccccc2)cc1
0.5	0.00074	CCCCc1nn(-c2ccccc2C(F)(F)F)c(=O)n1Cc1ccc(-c2ccccc2S(=O)(=O)NC(=O)c2ccc(OC)cc2)cc1
5.2	0.078	CCCCc1nn(-c2ccccc2C(F)(F)F)c(=O)n1Cc1ccc(-c2ccccc2S(=O)(=O)Nc2ccc([N+](=O)[O-])cc2)cc1
5.5	0.0018	CCCCc1nn(-c2ccccc2C(F)(F)F)c(=O)n1Cc1ccc(-c2ccccc2NS(=O)(=O)C(F)(F)F)cc1
0.084	0.00067	CCCCc1nn(-c2ccccc2C(F)(F)F)c(=O)n1Cc1ccc(-c2ccccc2S(=O)(=O)NC(=O)c2cc(Br)sc2Br)cc1
> 1	0.0047	CCCCc1nn(-c2ccccc2C(F)(F)F)c(=O)n1Cc1ccc(-c2ccccc2S(=O)(=O)NC#N)cc1
0.5	0.0058	CC1CC1Cc1nn(-c2ccccc2C(F)(F)F)c(=O)n1Cc1ccc(-c2ccccc2S(=O)(=O)NC(=O)c2ccccc2)cc1 (stereo unspecified)
0.22	0.00027	CCCCc1nn(-c2ccccc2C(F)(F)F)c(=O)n1Cc1ccc(-c2ccccc2S(=O)(=O)NC(=O)c2ccccc2C(F)(F)F)cc1
0.055	0.00022	CCCCc1nn(-c2ccccc2C(F)(F)F)c(=O)n1Cc1ccc(-c2ccccc2S(=O)(=O)NC(=O)c2oc(C)cc2C)cc1
0.1	0.00039	CCCCc1nn(-c2ccccc2C(F)(F)F)c(=O)n1Cc1ccc(-c2ccccc2S(=O)(=O)NC(=O)C2CC3CCC2C3)cc1 (stereo unspecified)
0.1	0.00084	CCCCc1nn(-c2ccccc2C(F)(F)F)c(=O)n1Cc1ccc(-c2ccccc2S(=O)(=O)NC(=O)C2CCC2)cc1
0.19	0.00064	CCCCc1nn(-c2ccccc2C(F)(F)F)c(=O)n1Cc1ccc(-c2ccccc2S(=O)(=O)NC(=O)c2ccc(C)s2)cc1
0.12	0.00056	CCCCc1nn(-c2ccccc2C(F)(F)F)c(=O)n1Cc1ccc(-c2ccccc2S(=O)(=O)NC(=O)C2CC2C)cc1 (stereo unspecified)
0.5	0.0026	CCCCc1nn(-c2c(Cl)cccc2Cl)c(=O)n1Cc1ccc(-c2ccccc2S(=O)(=O)NC(=O)c2ccccc2)cc1
0.18	0.0043	CCCCc1nn(-c2ccccc2C(F)(F)F)c(=O)n1Cc1ccc(-c2ccccc2S(=O)(=O)NC(=O)C2CCCO2)cc1 (stereo unspecified)
2.4	0.0002	CCCCc1nn(-c2ccccc2C(F)(F)F)c(=O)n1Cc1ccc(-c2ccccc2S(=O)(=O)NS(=O)(=O)c2ccccc2)cc1
0.5	0.00068	CCCCc1nn(-c2ccccc2C(F)(F)F)c(=O)n1Cc1ccc(-c2ccccc2S(=O)(=O)NC(=O)c2ccc(F)cc2)cc1
0.15	0.0024	CCCCc1nn(-c2ccccc2C(F)(F)F)c(=O)n1Cc1ccc(-c2ccccc2S(=O)(=O)NC(=O)c2cccc(Cl)c2)cc1
0.33	0.0006	CCCCc1nn(-c2ccccc2C(F)(F)F)c(=O)n1Cc1ccc(-c2ccccc2S(=O)(=O)NC(=O)c2ccccc2-c2ccccc2)cc1

IC50 [1] [µM]	IC50 [2] [µM]	SMILES
> 0.3	0.0055	O=C(NS(=O)(=O)c1ccccc1-c1ccc(Cn2c(CCCC(F)(F)F)nn(-c3ccccc3C(F)(F)F)c2=O)cc1)c1ccccc1
0.087	0.0026	CCCCc1nn(-c2ccccc2C(F)(F)F)c(=O)n1Cc1ccc(-c2ccccc2S(=O)(=O)NC(=O)c2cc(Cl)sc2Cl)cc1
0.43	0.00031	CCCCc1nn(-c2ccccc2C(F)(F)F)c(=O)n1Cc1ccc(-c2ccccc2S(=O)(=O)NC(=O)c2cc3ccccc3s2)cc1
0.17	0.0004	CCCCc1nn(-c2ccccc2C(F)(F)F)c(=O)n1Cc1ccc(-c2ccccc2S(=O)(=O)NC(=O)c2ccc(Br)o2)cc1
0.19	0.0059	CCCCc1nn(-c2ccccc2C(F)(F)F)c(=O)n1Cc1ccc(-c2ccccc2S(=O)(=O)NC(=O)c2c(C)cccc2C)cc1
0.076	0.0008	CCCCc1nn(-c2ccccc2C(F)(F)F)c(=O)n1Cc1ccc(-c2ccccc2S(=O)(=O)NC(=O)C2(C)CC2)cc1
0.5	0.0016	CCCCc1nn(-c2ccccc2C(F)(F)F)c(=O)n1Cc1ccc(-c2ccccc2S(=O)(=O)NC(=O)c2cccn2C)cc1
0.15	0.0004	CCCCc1nn(-c2ccccc2C(F)(F)F)c(=O)n1Cc1ccc(-c2ccccc2S(=O)(=O)NC(=O)c2ccc(C)o2)cc1
0.27	0.002	CCCCc1nn(-c2ccccc2C(F)(F)F)c(=O)n1Cc1ccc(-c2ccccc2S(=O)(=O)NC(=O)CCOC)cc1
0.13	0.00043	CCCCc1nn(-c2ccccc2C(F)(F)F)c(=O)n1Cc1ccc(-c2ccccc2S(=O)(=O)NC(=O)c2oc3ccccc3c2C)cc1
4.6	0.007	CCCCc1nn(C(C)C)c(=O)n1Cc1ccc(-c2ccccc2S(=O)(=O)NC(=O)c2ccccc2)cc1
24	0.82	CCCCc1nn(-c2ccccc2Cl)c(=O)n1Cc1ccc(-c2ccccc2S(N)(=O)=O)cc1
0.035	0.00035	CCCCc1nn(-c2ccccc2C(F)(F)F)c(=O)n1Cc1ccc(-c2ccccc2S(=O)(=O)NC(=O)C2SCCS2)cc1
0.78	0.00072	CCCCc1nn(-c2ccccc2C(F)(F)F)c(=O)n1Cc1ccc(-c2ccccc2S(=O)(=O)NC(=O)c2cccc(Cl)c2Cl)cc1
0.1	0.0013	CCCCc1nn(-c2ccccc2C(F)(F)F)c(=O)n1Cc1ccc(-c2ccccc2S(=O)(=O)NC(=O)CCCCCN)cc1
0.52	0.001	CCCCc1nn(-c2ccccc2C(F)(F)F)c(=O)n1Cc1ccc(-c2ccccc2S(=O)(=O)NC(=O)c2cccnc2Cl)cc1
0.28	0.0028	CCCCc1nn(-c2ccccc2C(F)(F)F)c(=O)n1Cc1ccc(-c2ccccc2S(=O)(=O)NC(=O)C2CCOC2)cc1 (stereo unspecified)
0.45	0.0029	CCCCCCCC(=O)NS(=O)(=O)c1ccccc1-c1ccc(Cn2c(CCCC)nn(-c3ccccc3C(F)(F)F)c2=O)cc1
0.26	0.0013	CCCCc1nn(-c2ccccc2C(F)(F)F)c(=O)n1Cc1ccc(-c2ccccc2S(=O)(=O)NC(=O)c2ccc(Cl)s2)cc1
0.27	0.0003	CCCCc1nn(-c2ccccc2C(F)(F)F)c(=O)n1Cc1ccc(-c2ccccc2S(=O)(=O)NC(=O)C2CCCCCC2)cc1
0.13	0.0033	CCCCc1nn(-c2ccccc2C(F)(F)F)c(=O)n1Cc1ccc(-c2ccccc2S(=O)(=O)NC(=O)C2C(C)(C)C2(C)C)cc1
0.4	0.0008	CCCCc1nn(-c2ccccc2C(F)(F)F)c(=O)n1Cc1ccc(-c2ccccc2S(=O)(=O)NC(=O)C(F)(F)F)cc1
3.6	0.00016	CCCCc1nn(-c2ccccc2C(F)(F)F)c(=O)n1Cc1ccc(-c2ccccc2S(=O)(=O)NS(=O)(=O)C(C)C)cc1
0.59	0.0014	CCCCc1nn(-c2ccccc2Cl)c(=O)n1Cc1ccc(-c2ccccc2S(=O)(=O)NC(=O)c2ccccc2)cc1
0.12	0.00037	CCCCc1nn(-c2ccccc2C(F)(F)F)c(=O)n1Cc1ccc(-c2ccccc2S(=O)(=O)NC(=O)C2(C)CC2(Cl)Cl)cc1 (stereo unspecified)
0.7	0.0039	CCCCc1nn(-c2ccccc2C(F)(F)F)c(=O)n1Cc1ccc(-c2ccccc2S(=O)(=O)NC(=O)c2ccoc2)cc1
